Rows were chosen to be rich in hits. Some 2.8% of all compounds tested hit in one or more screens of this group.
DENV2 CPE: DENV2-induced cell death inhibition; DENV2-infected cells, cytopathic effect rescue, plate reader; CPE inhibition, % at 9.99 µM; 350,000 compounds, 1.7% hits; in the data active = CPE inhibition above about 20%, passing the limit was not always enough; tested in BHK-21 cells;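 note: 0% = median of neutral control wells and 100% = median of positive control wells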
SIRT5 inh: blocks human SIRT5 desuccinylation of peptide. Q9NXA8. Purified SirT5, succinyl-peptide AMC, trypsin-coupled fluorescence. inhibition, % at 15 µM. 330,000 compounds, 1.1% hits. AID 652115; in the data active = inhibition above about 15%
Target sequence (Q9NXA8 whole entry, looked up): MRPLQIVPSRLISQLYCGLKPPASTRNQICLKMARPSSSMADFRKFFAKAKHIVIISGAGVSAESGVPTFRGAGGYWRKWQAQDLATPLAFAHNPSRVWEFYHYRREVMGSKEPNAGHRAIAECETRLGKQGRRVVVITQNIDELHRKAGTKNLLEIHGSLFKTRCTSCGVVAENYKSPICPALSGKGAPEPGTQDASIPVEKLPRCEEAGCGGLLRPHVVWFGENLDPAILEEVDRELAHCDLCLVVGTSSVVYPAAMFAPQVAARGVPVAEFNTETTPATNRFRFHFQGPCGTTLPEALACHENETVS
E-selectin induc: E-selectin induction on HUVECs; P16581; HUVEC E-selectin immunofluorescence imaging; normalized: neutral wells 0, TNF-alpha wells 100; activation, % at 7.58 µM; 260,000 compounds, 0.37% hits; AID 686992;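 active = mean E-selectin-positive cell signal at least 10% of the positive control, reached in at least 60% of replicates, without over 20% cell loss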
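System: HUVEC, human umbilical vein endothelial cells; quantity: 3,000 cells/well; buffer or medium: EGM-2 medium, gelatin-coated wells; dosing: single-point compound dose; detection: immunofluorescence imaging; evaluation: % PE-positive cells; benchmarks: TNF-alpha, DMSO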
Starred values were filed as active, the others as inactive; ? = inconclusive; / = no result shown.

SMILES | DENV2 CPE | SIRT5 inh | E-selectin induc
CN(C)CC(=O)N1CC2(C1)[C@H](c1ccccc1)[C@H](CO)N2C(=O)C1CCC1 | 5.9 | -2.2 | 0.0
O=C(c1cccnc1)N1CC[C@@H]2[C@H](CO)Nc3ccc(C4=CCCCC4)cc3[C@@H]21 | -5.0 | -7.7 | 0.9
C[C@@H]1CN([C@H](C)CO)C(=O)c2cc(NC(=O)C3CCCCC3)ccc2O[C@H]1CN(C)C(=O)Nc1ccc(F)cc1 | 55.4* | -3.4 | -0.7
COc1ccc(CN2C[C@@H](O)COC[C@@H]3O[C@H](CC(=O)NCCN4CCCC4)CC[C@H]32)cc1 | -1.3 | / | 0.1
COc1ccc(C[C@@H]2CCc3cnnn3COC[C@@H](Cc3ccccc3)NC2=O)cc1 | -0.2 | -1.9 | -0.2
C[C@H]1CN([C@@H](C)CO)S(=O)(=O)c2ccc(C3=CCCC3)cc2O[C@H]1CN(C)CC1CCOCC1 | 2.2 | -0.2 | 0.1
COc1ccc(C(CC(=O)N2CCCC2)c2c(OC)cc(OC)c3c(-c4ccccc4)cc(=O)oc23)cc1 (stereo not drawn) | 1.2 | / | -0.3
O=C(c1cccnc1)N1CC[C@@H]2[C@@H](CO)Nc3ccc(C4=CCCCC4)cc3[C@@H]21 | ? | 17.1* | 0.1
CN(C)CC(=O)Nc1ccc2c(c1)[C@@H]1C[C@@H](CC(=O)NCc3cccnc3)O[C@@H](CO)[C@@H]1O2 | -3.1 | 2.5 | 0.1
C[C@@H]1CN([C@H](C)CO)C(=O)c2cc(N(C)C)ccc2O[C@@H](C)CCCCO[C@H]1CN(C)S(=O)(=O)c1ccccc1 | -2.6 | -1.2 | -0.1
CCOC(=O)Cc1sc(N)nc1C | 40.9* | -3.8 | /
COc1ccc(C(=O)N/N=C(\C)CC(=O)Nc2ccc(N(C)C)cc2)c(OC)c1 | 115.6* | 0.2 | -0.1
CO[C@H](CN(C)S(=O)(=O)c1ccc(Cl)cc1)[C@@H](C)CN(C(=O)Nc1ccccc1F)[C@@H](C)CO | 6.8 | -2.3 | 0.2
CCOC(=O)Cc1c(C)nc(N)[nH]c1=O | 2.8 | -3.7 | 12.4
COc1ccccc1C#Cc1ccc2c(c1)[C@H]1[C@H](CCN1S(=O)(=O)c1ccc(C)cc1)[C@@H](CO)N2 | -1.2 | -2.0 | -0.5
Cc1nc2ccc(NC(=O)c3ccccc3)cc2s1 | -2.3 | -2.1 | 0.3
Cc1noc(C)c1NC(=O)Nc1ccc2c(c1)CC(=O)N([C@H](C)CO)C[C@H](C)[C@@H](CN(C)C(=O)Nc1c(C)noc1C)O2 | 2.3 | -0.3 | 0.0
O=C1CC(c2ccc(O)cc2)Oc2cc(O)cc(O)c21 (stereo not drawn) | 3.0 | 2.3 | ?
C[C@@H]1CN([C@H](C)CO)S(=O)(=O)c2ccc(C#CCN(C)C)cc2O[C@H]1CN(C)S(=O)(=O)c1cccc(F)c1 | -0.9 | 6.5 | 0.2
Cc1cc(C)c(OCCCCN(C)C)c(Br)c1 | 7.8 | 15.3* | /
COCC#Cc1ccc2c(c1)O[C@@H](CN(C)S(=O)(=O)c1ccc(C)cc1)[C@H](C)CN([C@H](C)CO)S2(=O)=O | -7.5 | 3.7 | 0.9
CN(C)C(=O)C[C@@H]1C[C@@H]2c3cc(NC(=O)CC4CC4)ccc3O[C@@H]2[C@H](CO)O1 | -2.0 | -3.9 | 0.3
CC(=O)NC[C@H]1[C@H](c2ccc(-c3ccccc3F)cc2)[C@@H](CO)N1C(=O)C1CC1 | 81.3* | 1.0 | 0.1
COc1cccc(C(=O)Nc2ccc3c(c2)OC[C@@H](C)N(CC2CC2)C[C@@H](C)[C@H](OC)CN(C)C3=O)c1 | 8.6 | 4.6 | -0.1
COc1ccc(NC(=O)Nc2ccc3c(c2)C(=O)N([C@@H](C)CO)C[C@@H](C)[C@H](CN(C)C(=O)C2CCCCC2)OCCCC[C@H](C)O3)cc1 | -12.5 | 0.7 | 0.0
SMILES | DENV2 CPE | SIRT5 inh | E-selectin induc
COC(=O)C1=C(C)N(Cc2ccccc2C(F)(F)F)C(=NCc2ccc3c(c2)OCO3)NC1c1ccc(F)cc1 (stereo not drawn) | -3.4 | -0.2 | -0.4
CN(C)C(=O)c1ccc(-c2ccc3c(c2)[C@H]2[C@H](CCN2C(=O)C2CCOCC2)[C@@H](CO)N3C)cc1 | / | 17.2* | -0.4
C/C=C/c1ccc2c(c1)O[C@@H](CN(C)C(C)=O)[C@@H](C)CN([C@@H](C)CO)S2(=O)=O | -4.4 | -0.1 | 0.7
COc1ccccc1C(=O)Nc1ccc2c(c1)CN(Cc1cnc(C)s1)CC2 | 32.9* | 0.5 | -0.2
CCOc1ccc(N(CC(=O)NCC2CCCO2)C(=O)CCC(=O)Nc2nccs2)cc1 (stereo not drawn) | 2.0 | 16.7* | /
COc1ccc(C(CCN2CCOCC2)c2c(OC)cc(OC)c3c(C)cc(=O)oc23)cc1 (stereo not drawn) | 55.8* | 0.8 | -0.1
O=C(COC(=O)/C=C/c1cccc([N+](=O)[O-])c1)Nc1cccnc1Cl | 6.0 | / | 123.8*
Cc1ccccc1N(C(=O)c1ccco1)C(C(=O)NC1CCCC1)c1cccnc1 (stereo not drawn) | -1.5 | 1.6 | -0.2
